# Experimental data published in publication PMC11812931 (CPT: Pharmacometrics & Systems Pharmacology, 2024).
# Marks after values point to notes of the source that are not given here.
# Assays:
# [1] = MPKF phase I two-period crossover food effect pharmacokinetic study; type: in vivo, human; conditions: for AUC0–inf LSM geometric mean ratio (90% CI) / C max LSM geometric mean ratio (90% CI): fed (test) vs fasted (reference); for AUC(0-inf) / Cmax: human, 120 mg; for AUC(0-inf): AUC0–inf; for Cmax: C max
# [2] = PopPK model of MDMA and MDA; type: in vivo, human
# Procedure, shortened: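 Single-dose plasma data came from 65 healthy volunteers: 16 from the fasted food-effect study and 49 from a randomized, double-blind, placebo-controlled crossover study. The dataset held 2012 MDMA and 1871 MDA samples, excluding BLQ values, samples with missing time and pre-dose concentrations. Modelling used nonlinear mixed effects with first-order conditional estimation with interaction. One- and two-compartment models were tested, with first-order or sequential zero-/first-order absorption.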
# [3] = HVs, single oral dose of 100 mg MDMA HCl, absence of paroxetine; cited from earlier work
# [4] = cited from earlier work
# [5] = plasma, oral, Median [Min, Max], 120 mg MDMA HCl, Fasted
# [6] = plasma, oral, Median [Min, Max], 120 mg MDMA HCl, Fed
# [7] = plasma, po, Geo. Mean (Geo. CV%), single oral 120 mg MDMA HCl, Fasted, N = 15
# [8] = plasma, po, Geo. Mean (Geo. CV%), single oral 120 mg MDMA HCl, Fed (high-fat/high-calorie meal), N = 14
# [9] = MPKF fasted vs NIDA light breakfast
# [10] = MPKF fed vs NIDA light breakfast
smiles,measurement,setting,value
"CC(N)Cc1ccc2c(c1)OCO2 (stereo not drawn) [MDA, 3,4‐methylenedioxyamphetamine]",AUC0–inf LSM geometric mean ratio (90% CI),[1],0.99 (0.93–1.06)
same,C max LSM geometric mean ratio (90% CI),[1],0.96 (0.90–1.03)
same,AUC(0-inf),[1]; [5],358 ng·h/mL
same,AUC(0-inf),[1]; [6],343 ng·h/mL
same,Cmax,[1]; [5],12.5 ng/mL
same,AUC(0-inf),[1]; [7],330 ng·h/mL
same,AUC(0-inf),[1]; [8],369 ng·h/mL
same,lower V4 (MDA peripheral volume of distribution) in female subjects,[2]; compared to male,18%
same,"Body weight effect on CLM, Bootstrap median (95% CI)",[2]; covariate coefficient,"0.585 (0.209, 0.879)"
same,"Body weight effect on CLM, Estimate",[2]; covariate coefficient,0.580
same,"Body weight effect on QM, Bootstrap median (95% CI)",[2]; covariate coefficient,"1.02 (0.408, 1.63)"
same,"Body weight effect on QM, Estimate",[2]; covariate coefficient,1.00
same,"Sex effect on V4, Bootstrap median (95% CI)",[2]; female vs male,"−0.18 (−0.321, −0.0256)"
same,"Sex effect on V4, Estimate",[2]; female vs male,−0.181
same,Vd,"[2]; human, plasma, oral",20.8 L
same,clearance,"[2]; human, plasma, oral",582 mL/min
same,"IIV on CLM, Estimate",[2]; inter-individual variability,"32.0 ^ b , ^ c %CV"
same,"IIV on QM, Estimate",[2]; inter-individual variability,"46.8 ^ b , ^ d %CV"
same,"IIV on V4, Estimate",[2]; inter-individual variability,"35.2 ^ c , ^ d %CV"
same,"CLM, Bootstrap median (95% CI)",[2]; n = 1000 bootstrap,"36.1 (33.5, 38.8) L/h"
same,"QM, Bootstrap median (95% CI)",[2]; n = 1000 bootstrap,"83.9 (68.8, 103) L/h"
same,"V3, Bootstrap median (95% CI)",[2]; n = 1000 bootstrap,"20.8 (11.9, 28.4) L"
same,"V4, Bootstrap median (95% CI)",[2]; n = 1000 bootstrap,"213 (181, 246) L"
"CNC(C)Cc1ccc2c(c1)OCO2 (stereo not drawn) [MDMA, 3,4‐methylenedioxymethamphetamine]",AUC0–inf LSM geometric mean ratio (90% CI),[1],0.99 (0.94–1.04)
same,C max LSM geometric mean ratio (90% CI),[1],0.97 (0.92–1.01)
same,T max delay following administration with food,[1]; fed vs fasted,2 h
same,AUC(0-inf),[1]; [5],3730 ng·h/mL
same,Cmax,[1]; [5],234 ng/mL
same,Cmax,[1]; [6],230 ng/mL
same,AUC(0-inf),[1]; [7],3390 ng·h/mL
same,AUC(0-inf),[1]; [8],3320 ng·h/mL
same,"T max, Median [Min, Max]","[1]; plasma, 120 mg MDMA HCl, Fasted","2.1 [2.0, 8.0] h"
same,adverse events (AE) severity,"[1]; single 120 mg MDMA HCl, healthy volunteers",mild in severity and resolved
same,fmet (fraction of MDMA metabolized to MDA),[2]; FIXED in the model,0.1 FIXED
same,faster absorption in fasted subjects,[2]; MPKF fasted compared to NIDA light breakfast,193%
same,"Fasted status effect on ka, Bootstrap median (95% CI)",[2]; [9],"1.08 (0.277, 4.31)"
same,"Fasted status effect on ka, Estimate",[2]; [9],1.93
same,"Fed status effect on ka, Bootstrap median (95% CI)",[2]; [10],"−0.496 (−0.645, −0.239)"
same,"Fed status effect on ka, Estimate",[2]; [10],−0.484
same,"Study effect on V2/F, Bootstrap median (95% CI)",[2]; MPKF vs NIDA,"−0.267 (−0.342, −0.19)"
same,"Study effect on V2/F, Estimate",[2]; MPKF vs NIDA,−0.263
same,lower MDMA CL/F for MPKF subjects,[2]; compared to NIDA,36%
same,lower MDMA V2/F for MPKF subjects,[2]; compared to NIDA,26%
same,"Body weight effect on V2/F, Bootstrap median (95% CI)",[2]; covariate coefficient,"0.884 (0.6, 1.11)"
same,"Body weight effect on V2/F, Estimate",[2]; covariate coefficient,0.885
same,"ALAG1 (absorption lag time), Estimate",[2]; final MDMA PopPK model,0.322 h
same,"CL/F, Estimate",[2]; final MDMA PopPK model,41.5 L/h
same,"D1 (duration of zero order input), Estimate",[2]; final MDMA PopPK model,0.304 h
same,"V2/F, Estimate",[2]; final MDMA PopPK model,462 L
same,"ka, Estimate",[2]; final MDMA PopPK model,1.17 h⁻¹
same,"IIV on CL/F, Estimate",[2]; inter-individual variability,30.5 ^a %CV
same,"IIV on D1, Estimate",[2]; inter-individual variability,153 %CV
same,"IIV on KA, Estimate",[2]; inter-individual variability,60.2 %CV
same,"IIV on V2/F, Estimate",[2]; inter-individual variability,19.9 ^a %CV
same,"ALAG1, Bootstrap median (95% CI)",[2]; n = 1000 bootstrap,"0.323 (0.273, 0.358) h"
same,"CL/F, Bootstrap median (95% CI)",[2]; n = 1000 bootstrap,"41.8 (37.7, 45.8) L/h"
same,"D1, Bootstrap median (95% CI)",[2]; n = 1000 bootstrap,"0.271 (0.141, 0.485) h"
same,"V2/F, Bootstrap median (95% CI)",[2]; n = 1000 bootstrap,"461 (429, 496) L"
same,"ka, Bootstrap median (95% CI)",[2]; n = 1000 bootstrap,"1.17 (0.969, 1.43) 1/h"
same,CL/F (apparent oral clearance),[3],36.3 L/h
same,CLR (renal clearance),[3],9.40 L/h
same,effective dose (as low as),[4],≥ 75 mg HCl
same,tolerated dose (as high as),[4]; split dose,≤ 225 mg HCl
